# Results of several laboratories.
# Target: Serine/threonine-protein kinase Nek9 (NEK9, Homo sapiens, UniProt Q8TD19)
# Residues used in one study (Q8TD19 1-979): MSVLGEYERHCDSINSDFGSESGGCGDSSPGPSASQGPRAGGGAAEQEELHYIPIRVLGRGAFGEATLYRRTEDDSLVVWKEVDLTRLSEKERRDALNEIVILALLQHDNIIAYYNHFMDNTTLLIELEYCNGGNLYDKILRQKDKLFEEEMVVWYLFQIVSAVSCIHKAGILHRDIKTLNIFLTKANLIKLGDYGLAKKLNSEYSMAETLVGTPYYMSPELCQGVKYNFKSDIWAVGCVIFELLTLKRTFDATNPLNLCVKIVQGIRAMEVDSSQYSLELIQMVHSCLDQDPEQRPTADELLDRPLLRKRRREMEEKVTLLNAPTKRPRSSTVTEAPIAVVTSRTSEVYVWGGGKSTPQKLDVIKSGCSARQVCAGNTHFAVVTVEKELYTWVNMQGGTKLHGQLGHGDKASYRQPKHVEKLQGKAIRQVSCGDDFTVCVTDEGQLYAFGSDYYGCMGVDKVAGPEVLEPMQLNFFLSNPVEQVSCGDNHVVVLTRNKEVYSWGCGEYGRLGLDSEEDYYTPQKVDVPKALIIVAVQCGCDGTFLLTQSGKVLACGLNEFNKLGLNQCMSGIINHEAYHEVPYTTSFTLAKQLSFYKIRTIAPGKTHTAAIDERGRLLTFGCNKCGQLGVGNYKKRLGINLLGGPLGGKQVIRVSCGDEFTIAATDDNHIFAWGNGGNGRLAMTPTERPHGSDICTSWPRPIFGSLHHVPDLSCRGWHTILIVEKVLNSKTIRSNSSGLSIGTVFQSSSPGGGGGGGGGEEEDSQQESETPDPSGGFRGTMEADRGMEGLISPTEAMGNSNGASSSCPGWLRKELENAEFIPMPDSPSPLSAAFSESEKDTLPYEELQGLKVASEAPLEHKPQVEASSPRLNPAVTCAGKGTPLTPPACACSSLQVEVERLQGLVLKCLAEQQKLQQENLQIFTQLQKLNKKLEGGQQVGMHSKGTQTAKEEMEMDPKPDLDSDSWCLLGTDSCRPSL
SMILES,effect on,technique,tested at,remaining binding [%]
CC1CCCN1c1nccc(-c2cnn3ncccc23)n1 (stereo not shown),binding,,1 µM,100
Cc1c(C(=O)O)cc(-c2ccc(C3CCNCC3)cc2)c2ccc(-c3ccc(C(F)(F)F)cc3)cc12,binding,competition with immobilised ligand,1 µM,100
C[C@@H]1CCN(c2nccc(-c3cnn4ncccc34)n2)C1,binding,,1 µM,81
O=C(c1ccc(Nc2ncc(Cl)c(-c3cc4ccccc4s3)n2)cc1)N1CCC(N2CCCC2)CC1,binding,competition with immobilised ligand,1 µM,33
Cn1nc(C(=O)NCc2ccc(C(=O)O)cc2)cc1-c1ccc2[nH]ccc2c1,cell-free assay,competition with immobilised ligand,0.1 µM,99
O=C(c1ccc(Nc2ncc(Cl)c(-c3ccc(Cl)s3)n2)cc1)N1CCC(N2CCCC2)CC1,binding,competition with immobilised ligand,1 µM,23
C[C@@H](c1ccc(-n2cnc3c(N)ncnc32)cc1)N1CCc2nn(C)c(Cc3ccccc3)c2C1=O,binding,competition with immobilised ligand,0.1 µM,94
CN(C)c1ncc(F)c(-c2cnn3ncccc23)n1,binding,,1 µM,100
O=C1NC(c2ccccn2)Sc2ccccc21 (stereo not shown),cell-free assay,competition with immobilised ligand,1 µM,75
CNC(=O)[C@@H]1CC[C@@H](n2c(-c3ccc4cnccc4c3)nc3ccc(C(=O)NCc4cccc(C(N)=O)c4)cc32)C1,binding,competition with immobilised ligand,1 µM,100
Cc1nc(Cc2cccc(C(F)(F)F)c2)sc1-c1ccc(C(N)=O)nc1,cell-free assay,competition with immobilised ligand,1 µM,100
O=C(NCCCN1CCOCC1)c1ccc(Nc2nccc(-c3cc4ccccc4s3)n2)cc1,binding,competition with immobilised ligand,1 µM,73
CN(CCCC(F)(F)F)c1nccc(-c2cnn3ncccc23)n1,binding,,1 µM,100
COc1cnc(Nc2cccc(S(N)(=O)=O)c2)nc1N1CCN(c2ccccc2)CC1,binding,competition with immobilised ligand,1 µM,83
COc1ncc2cc3ccccc3nc2c1C#N,cell-free assay,competition with immobilised ligand,5 µM,95
CN(c1nccc(-c2cnn3ncccc23)n1)C1CC1,binding,,1 µM,100
Cc1c(NC(=O)c2cc(C(N)=O)nc3cc(F)ccc23)c(C(F)(F)F)nn1Cc1ccc(C#N)cc1,cell-free assay,competition with immobilised ligand,1 µM,95
O=C(NCC1CCOCC1)c1n[nH]cc1NC(=O)c1c(F)cccc1F,binding,competition with immobilised ligand,1 µM,92
Cc1cc(NC(=O)c2cccc(S(F)(F)(F)(F)F)c2)cc(-n2ccn3nc(-c4cccnc4)cc23)c1,cell-free assay,competition with immobilised ligand,1 µM,100
CN(C)c1nccc(-c2cnn3ncccc23)n1,binding,,1 µM,100
Cc1cc(-n2nc(Cc3cc(F)cc(C(F)(F)F)c3)nc2C)ccc1C(N)=O,cell-free assay,competition with immobilised ligand,1 µM,100
C=CC(=O)N1CCC(C(=O)NCC(=O)N2CCN(c3nc(-c4cnc(N)nc4C(F)F)nc(N4CCOCC4)n3)CC2)CC1,binding,competition with immobilised ligand,1 µM,100
